Laboratory results from ChEMBL document CHEMBL4732088, “Identification and optimization of piperlongumine analogues as potential antioxidant and anti-inflammatory agents via activation of Nrf2” (Eur J Med Chem, 2021).
The source made the active and inactive calls. No cut-off for these calls is given here.

Columns and labels:
[1] = target: T1, Nuclear factor erythroid 2-related factor 2 (Mus musculus) (UniProt Q60795); experiment: Activation of Nrf2 in mouse BV2 cells assessed as upregulation of Nrf2 protein expression after 24 hrs by Western blot analysis; type: cell-based; conditions: BV-2, filed as activator, dose 5-20 µM
T1 sequence (whole entry): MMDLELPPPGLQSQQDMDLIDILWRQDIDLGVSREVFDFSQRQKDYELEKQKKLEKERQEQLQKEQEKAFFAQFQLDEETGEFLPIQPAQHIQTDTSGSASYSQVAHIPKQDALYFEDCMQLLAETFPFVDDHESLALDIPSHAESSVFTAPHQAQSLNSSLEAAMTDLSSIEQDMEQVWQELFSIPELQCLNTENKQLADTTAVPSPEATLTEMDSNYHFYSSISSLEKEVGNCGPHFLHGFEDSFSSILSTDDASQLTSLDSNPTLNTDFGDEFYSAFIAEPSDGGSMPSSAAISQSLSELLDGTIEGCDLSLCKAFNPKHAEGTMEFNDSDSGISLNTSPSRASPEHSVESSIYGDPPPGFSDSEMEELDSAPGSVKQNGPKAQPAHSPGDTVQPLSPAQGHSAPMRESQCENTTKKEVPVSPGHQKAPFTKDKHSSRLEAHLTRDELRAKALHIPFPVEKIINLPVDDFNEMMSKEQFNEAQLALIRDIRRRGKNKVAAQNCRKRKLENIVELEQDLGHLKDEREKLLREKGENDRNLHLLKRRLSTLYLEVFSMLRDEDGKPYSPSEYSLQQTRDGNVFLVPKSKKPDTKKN
In short: (§1)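 BV2 microglia exposed to compound for 24 h over a concentration series; Nrf2, NQO1, HO-1, TrxR1, GCLM and GCLC protein levels read by Western blot.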

[2] = target: T2, Nuclear factor erythroid 2-related factor 2 (Rattus norvegicus) (UniProt O54968); experiment: Activation of Nrf2 in rat PC12 cells assessed as increase in GCLM protein level at 20 uM after 12 hrs by Western blot analysis; type: cell-based; conditions: PC-12, filed as activator
T2 sequence (whole entry): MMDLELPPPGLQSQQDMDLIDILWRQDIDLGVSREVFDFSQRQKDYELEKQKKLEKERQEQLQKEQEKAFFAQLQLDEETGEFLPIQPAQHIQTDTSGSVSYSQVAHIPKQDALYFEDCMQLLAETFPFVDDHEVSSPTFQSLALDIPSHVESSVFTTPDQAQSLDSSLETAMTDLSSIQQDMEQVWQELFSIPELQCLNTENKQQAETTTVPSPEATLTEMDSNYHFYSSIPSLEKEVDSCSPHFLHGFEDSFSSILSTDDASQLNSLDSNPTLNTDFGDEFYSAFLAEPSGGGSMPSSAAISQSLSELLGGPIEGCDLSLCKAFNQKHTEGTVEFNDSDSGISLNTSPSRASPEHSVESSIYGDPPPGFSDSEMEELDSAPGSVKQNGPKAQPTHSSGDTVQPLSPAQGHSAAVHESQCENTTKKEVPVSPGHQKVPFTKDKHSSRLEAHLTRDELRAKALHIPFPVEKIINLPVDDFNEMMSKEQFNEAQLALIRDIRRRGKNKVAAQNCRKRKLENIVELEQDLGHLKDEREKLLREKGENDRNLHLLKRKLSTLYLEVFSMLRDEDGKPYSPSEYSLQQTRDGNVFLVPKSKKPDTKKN

PC-12 [3] = experiment: Protection against H2O2-induced mitochondrial dysfunction in rat PC12 cells assessed as change in mitochondrial membrane potential loss at 5 uM pretreated with compound followed by H2O2 addition by JC-1 staining based flow cytometry (reference value: 21.3 %); type: functional
In short: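 Mitochondrial membrane potential in PC12 cells pretreated with compound (5, 10, 20 μM), then exposed to H₂O₂ (200 μM) or 6-OHDA (150 μM). JC-1 staining, red-to-green fluorescence shift read by flow cytometry. Mean ± SD, n = 3.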

PC-12 [4] = experiment: Neuroprotective activity against 6-OHDA-induced cell damage in rat PC12 cells preincubated for 24 hrs followed by 6-OHDA treatment by MTT assay; type: functional, cell-based; conditions: dose 5-20 µM
In short: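 PC12 cells pretreated 24 h with compound (5, 10, 20 μM), then H₂O₂ (200 μM) or 6-OHDA (150 μM); viability by MTT; mean ± SD, three independent experiments.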

PC-12 [5] = experiment: Neuroprotective activity against H2O2-induced apoptosis in rat PC12 cells assessed as reduction in apoptotic nuclei at 5 to 20 uM pretreated with compound followed by H2O2 addition by Hoechst 33342 staining based fluorescence microscopy analysis; type: functional, cell-based; conditions: dose 5-20 µM
In short: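 PC12 cells pretreated with compound before H₂O₂ or 6-OHDA; nuclei stained with Hoechst 33342, imaged on a high-content system with phase-contrast views; apoptotic nuclei scored as bright condensed aggregates; n = 3.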

PC-12 [6] = experiment: Protection against H2O2-induced apoptosis in rat PC12 cells assessed as viable cells at 20 uM incubated for 24 hrs by annexin V FITC/propidium iodide staining based flow cytometry (reference value: 79.3 %); type: functional; conditions: read-out: Activity
PC-12 [7] = experiment: Protection against 6-OHDA-induced apoptosis in rat PC12 cells assessed as viable cells at 5 uM incubated for 24 hrs by annexin V FITC/propidium iodide staining based flow cytometry (reference value: 72.0 %); type: functional; conditions: read-out: Activity
[8] = target: T2, Nuclear factor erythroid 2-related factor 2 (Rattus norvegicus); experiment: Activation of Nrf2 in rat PC12 cells assessed as increase in GCLC protein level at 20 uM after 24 hrs by Western blot analysis; type: cell-based; conditions: PC-12, filed as activator
PC-12 [9] = experiment: Protection against H2O2-induced apoptosis in rat PC12 cells assessed as necrotic cells at 10 uM incubated for 24 hrs by annexin V FITC/propidium iodide staining based flow cytometry (reference value: 0.6 %); type: functional
PC-12 [10] = experiment: Protection against H2O2-induced apoptosis in rat PC12 cells assessed as early apoptotic cells at 20 uM incubated for 24 hrs by annexin V FITC/propidium iodide staining based flow cytometry (reference value: 3.9 %); type: functional
PC-12 [11] = experiment: Neuroprotective activity against 6-OHDA-induced cell death in rat PC12 cells assessed as cell viability at 20 uM preincubated for 30 mins in presence of ZNPP […] and measured after 24 hrs by MTT assay; type: functional, cell-based; conditions: time 24.5 hrs
PC-12 [12] = experiment: Neuroprotective activity against H2O2-induced cell death in rat PC12 cells at 20 uM preincubated for 30 mins in presence of brusatol followed by H2O2 stimulation and measured after 24 hrs by MTT assay; type: functional, cell-based; conditions: time 24.5 hrs
In short: (§2)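 PC12 cells incubated 30 min with compound (20 μM) plus brusatol (10 nM) or ZnPP (10 nM), then insult for 24 h (H₂O₂ stated as 150 μM); viability by MTT.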

PC-12 [13] = experiment: Neuroprotective activity against H2O2-induced cell death in rat PC12 cells assessed as cell viability at 20 uM preincubated for 30 mins in presence of ZNPP followed by H2O2 stimulation and measured after 24 hrs by MTT assay; type: functional, cell-based; conditions: time 24.5 hrs; in short: as §2
[14] = target: T1, Nuclear factor erythroid 2-related factor 2 (Mus musculus); experiment: Activation of Nrf2 in mouse BV2 cells assessed as upregulation of GCLM protein expression after 24 hrs by Western blot analysis; type: cell-based; conditions: BV-2, filed as activator, dose 5-20 µM; in short: as §1
[15] = target: T1, Nuclear factor erythroid 2-related factor 2 (Mus musculus); experiment: Activation of Nrf2 in mouse BV2 cells assessed as inhibition of LPS-induced IL-6 production at 5 to 20 uM by ELISA; type: cell-based; conditions: BV-2, filed as activator, dose 5-20 µM
In short: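 BV2 microglia pretreated with compound, then LPS-stimulated; IL-6 quantified by ELISA kit; mean ± SD, n = 3.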

In the case of `CCN(C)C(=O)N1CCN(C(=O)/C=C/c2ccc(F)cc2)C1=O`, the Activity [1] is reported as “Dose-dependent effect”, the Activity [2] is reported as “Active” and the Activity (PC-12 [3]) is reported as 13.2%. For the same compound, the Activity (PC-12 [4]) was “Dose-dependent effect”, the Activity (PC-12 [5]) was “Active” and the viability at 20 µM (PC-12 [6]) was 93.7%. The viability at 5 µM (PC-12 [7]) was 81.5%, the Activity [8] was “Active” and the Activity (PC-12 [9]) was 0.2%. For the same compound, the Activity (PC-12 [10]) was 2.3%, the Activity (PC-12 [11]) was “inactive” and the Activity (PC-12 [12]) was “inactive”. The Activity (PC-12 [13]) was “inactive”, the Activity [14] was “Dose-dependent effect” and the Activity [15] was “Active”.
